Test results from publication PMC12638245 (Nature Metabolism, 2025).

Tests used:
[1] = tested on: ChREBP; settings: G3P added to HEK293T cells expressing ChREBP and MLX; cited from earlier work
[2] = tested on: circulating FGF21; experiment: Serum FGF21 ELISA in mice given 5%; type: in vivo, mouse; settings: mice of each genotype, 5% (w/v) glycerol in drinking water for 2 days, vs water
Procedure, shortened: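 Mice aged 8–16 weeks, single-housed for 2 days on chow with water or 5% (w/v) glycerol. Blood taken at decapitation; serum spun 8,000g, 10 min, 4 °C. Sandwich ELISA: samples 2 h at room temperature, HRP-conjugated anti-FGF21 2 h, substrate 30 min, read at 450 nm with 570 nm correction. Haemolysed samples excluded; genotype-blinded analysis; two-way ANOVA with Tukey.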

[3] = tested on: hepatic ChREBP transcription programme; type: in vivo, mouse; settings: liver
Procedure, shortened: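 Mice aged 8–16 weeks, single-housed on chow with water or 5% (w/v) glycerol as the only drink for 2 days. Livers freeze-clamped in liquid nitrogen. RNA from 20 mg liver, DNase-treated, RIN >5.0; libraries from 150 ng RNA. Paired-end 150 bp sequencing, >20 million read pairs per sample. HTSeq counts, TMM normalisation in edgeR, GLMs with sequencing batch as covariate.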

[4] = tested on: hepatic G3P, hexose phosphates, pentose phosphates; experiment: Targeted LC-MS metabolomics of mouse liver; type: in vivo
Procedure, shortened: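 Freeze-clamped liver powder (2.0 mg) spiked with 13C3-G3P (2.28 µM final) or a 13C yeast extract internal standard (hexose/pentose phosphates). Boiling 25% 10 mM HEPES/75% ethanol extraction, 55 °C 5 min, sonication, spin at 16,100g, dried, diluted 20-fold. Ion-pair reversed-phase UHPLC (tributylamine/acetic acid, methanol gradient), negative-mode targeted MS2. G3P and hexose phosphates quantified; pentose phosphates relative only.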

[5] = genotype and/or addition of glycerol

SMILES: O=P(O)(O)OCC(O)CO (centres unmarked) [G3P, glycerol-3-phosphate]
- protection of ChREBP from thermal precipitation [1]: protected ChREBP from thermal precipitation

SMILES: OCC(O)CO [glycerol]
- circulating FGF21 [2]: significantly elevated circulating FGF21
- induction of ChREBP transcripts by glycerol ([3]; Slc25a13-/- Gpd2-/- double mutant): no further induction
- Srebf1 expression ([3]; addition of glycerol): unaffected
- induction of ChREBPα transcript by glycerol ([3]; wild-type and single mutant strains): two- to threefold
- hepatic concentrations of hexose phosphates [4, 5]: not altered
- relative levels of pentose phosphates in liver [4, 5]: unaffected
- hepatic G3P level ([4]; glycerol-exposed male mice, each of the four genotypes, vs water): tended to be higher
